High-throughput results deposited in PubChem BioAssay by several laboratories.
aDG glyco act: alpha-DG glycosylation activation; Pro5-aDG cells, alpha-DG glycosylation AlphaScreen (IIH6); 0% Pro5, 100% B10-LARGE cell signal; activation, % at 10 µM; 0.22% of 360,000 active; AID 624168;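 active = activation of at least 8% versus controls, or a plate z-score of at least 8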;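 also: Pro5 are CHO cells carrying HIG-tagged alpha-DG that lacks glycosylation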
MsrA act: bovine methionine sulfoxide reductase A activation; 0.3% of 360,000 active; purified bovine MsrA, absorbance read-out; activation, % at 10.6 µM; in the data active = activation above about 7.5%;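 also: 0% = vehicle and 100% = reference activator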
N-glyco inh: blocks N-linked glycosylation in D54 reporter cells. reporter increase, % at 12.5 µM. D54 ERlucT glycosylation luciferase reporter, 24 h; percent of 100 nM tunicamycin response. AID 588692. 0.23% of 360,000 active;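 active = mean luciferase reporter signal, scaled so untreated is 0 and the glycosylation-blocking control 100, at or above a set limit in every replicate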;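 also: luciferase carries N-glycosylation sites so blocking glycosylation raises the light; 0% = median of neutral control wells and 100% = median of 100 nM tunicamycin wells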
UCH37 inh: human UCH37 deubiquitinating enzyme inhibition; Q9Y5K5; purified proteasome/UCH37, Ub-AMC cleavage fluorescence; inhibition, % (no concentration beside the values); 0.33% of 330,000 active;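 active = mean inhibition over replicate wells above about 20%, limit read from the data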;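 also: 0% = compound-free wells with enzyme and 100% = wells lacking proteasome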
Target sequence (Q9Y5K5 whole entry, looked up): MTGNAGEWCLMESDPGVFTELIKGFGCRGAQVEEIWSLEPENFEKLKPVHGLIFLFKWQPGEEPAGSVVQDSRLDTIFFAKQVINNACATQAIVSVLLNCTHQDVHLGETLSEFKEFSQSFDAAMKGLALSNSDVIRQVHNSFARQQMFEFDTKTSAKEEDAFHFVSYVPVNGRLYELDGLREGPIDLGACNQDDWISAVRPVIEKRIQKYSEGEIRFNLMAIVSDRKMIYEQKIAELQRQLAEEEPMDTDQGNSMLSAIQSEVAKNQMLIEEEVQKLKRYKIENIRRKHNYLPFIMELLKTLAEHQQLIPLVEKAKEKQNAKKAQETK
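Signal – fluorescence, ex 355 nm, em 460 nm · System – Proteasome-bound UCH37 · Input – 0.15 nM proteasome as dispensed · Timing – 30 min preincubation with enzyme, 25 min cleavage at room temperature · Read-out basis – percent inhibition of cleavage signal versus uninhibited and no-proteasome wells · Medium – Tris-HCl pH 7.4 with ATP-MgCl2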
MsrA inh: bovine MsrA inhibition; 0.75% of 360,000 active; purified bovine MsrA, absorbance read-out; inhibition, % at 15.5 µM; in the data active = inhibition above about 4.5%;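 also: 0% = vehicle wells with enzyme and 100% = reference inhibitor wells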
Vif imaging: blocks HIV Vif function; HEK293T cells, Vif self-association by quenched fluorescence, imaging, 24 h; inhibition, % at 7.49 µM; 0.35% of 340,000 active; in the data active = inhibition above about 50%, passing the limit was not always enough
Starred values were filed as active, the others as inactive; i = inactive; ? = inconclusive; nt = no result shown. Hits are enriched below; roughly 1.9% of the tested compounds scored in any of these assays.

SMILES	aDG glyco act	MsrA act	N-glyco inh	UCH37 inh	MsrA inh	Vif imaging
Oc1[nH]c2ccccc2c1C=NN1CCCCC1	nt	nt	nt	11	nt	nt
CN(C)c1ccc(C=NNC(=O)CSc2ccccn2)cc1	nt	nt	nt	-41	nt	nt
CCn1ncc(C2=NOC(C(=O)NCc3ccc(Cl)cc3)C2)c1C (stereo unspecified)	0	-2	36*	-1	-1	-5
Cc1ccccc1N(CC(=O)NN=Cc1ccccc1Cl)C(=O)c1ccccc1	nt	nt	nt	1	nt	nt
COCCCNC(=S)NN=Cc1ccc(O)cc1O	nt	nt	nt	1	nt	nt
Clc1ccccc1CN1CCN(N=C/C=C/c2ccco2)CC1	nt	nt	nt	8	nt	nt
O=C(NCc1cccnc1)NC1(C(F)(F)F)Oc2ccc(Cl)cc2O1 (stereo unspecified)	0	-2	-9	5	nt	137*
O=C(NCc1ccccc1)c1ccc(S(=O)(=O)N2CCCCCC2)cc1	0	-1	-4	nt	0	77*
COc1ccccc1/C=N/NC(=O)c1cc2c(OC)c(OC)ccc2[nH]1	0	-4	34*	nt	4	9
COc1ccc(OC)c(C2C3=C(COC3=O)Nc3cc4c(cc32)OCO4)c1 (stereo unspecified)	0	-2	16	-16	3	72*
CN1CCN(c2ccc(-c3cccc(NC(=O)COc4ccc(Cl)cc4)c3)nn2)CC1	1	2	-10	9	0	-12
CCn1c2c(c3cc(Br)ccc31)CCCC2=NO	nt	nt	nt	2	nt	nt
Cc1cccc(C)c1NC(=O)N1CCC(n2cnc3ccccc32)CC1	0	-3	0	0	-1	6
CC(C)(C)NC(=O)CCN(N=Cc1ccncc1)C1=NS(=O)(=O)c2ccccc21	nt	nt	nt	10	nt	nt
CCOC(=O)CNC(=O)c1ccc2[nH]c3c(c2c1)CCCC3	0	-3	2	-13	1	72*
CCCCC[n+]1ccn(C2=C([O-])c3ccccc3C(=O)/C2=N\S(=O)(=O)c2ccccc2)c1	4	-8	-13	24*	-2	nt
COc1ccc(C(=O)c2sc3nc(C)cc(-c4cccs4)c3c2N)cc1OC	1	-3	-1	-3	0	176*
COc1ccc(N2CCc3c(C)nc4c(OC)cccc4c32)cc1	0	-4	35*	9	2	10
O=c1[nH]c(CSc2nc(-c3ccccc3)cs2)nc2ccccc12	0	-2	0	-1	-1	nt
COC(=O)NN=Cc1cn(CC(C)COc2ccccc2)c2ccccc12 (stereo unspecified)	nt	nt	nt	-2	nt	nt
COc1cc(OC)cc(C(=O)NC(C(=O)Nc2ccc3c(c2)OCO3)C(C)C)c1 (stereo unspecified)	0	0	0	0	0	125*
C#Cc1cccc(Nc2nc(NCc3ccccc3)nc3ccsc23)c1	5	-4	-5	nt	13*	nt
O=S(=O)(c1ccccc1)N(F)S(=O)(=O)c1ccccc1	0	-8	1	0	0	59*
CN(C)S(=O)(=O)N1CCC(Oc2cccc(C(=O)NCCC3=CCCCC3)c2)CC1	1	-2	-7	22*	0	-13
CC(CCc1ccc2c(c1)OCO2)=N/N=C1/NC(=O)CC(C(=O)Nc2ccccc2)S1 (stereo unspecified)	nt	nt	nt	7	nt	nt
SMILES	aDG glyco act	MsrA act	N-glyco inh	UCH37 inh	MsrA inh	Vif imaging
O=C(c1ccccc1)C1OC1C(=O)c1ccccc1 (stereo unspecified)	0	-1	-8	5	0	73*
COc1ccccc1-c1cc(NC=O)c2ncc(-c3cccc(C(=O)N(C)C)c3)n2c1	0	-1	41*	nt	1	?
O=C(Nc1nc2cc3c(cc2s1)OCO3)c1ccco1	0	-8	-18	-26	3	0
Cc1n[nH]c(=O)nc1NN=Cc1ccc(O)c([N+](=O)[O-])c1	nt	nt	nt	21*	nt	nt
Cc1cc(NS(=O)(=O)c2ccc(NC(=O)COc3c(C)cc(Br)cc3C)cc2)no1	0	-2	33*	6	-1	7
COc1ccc2c(c1)[C@H]1[C@H](CO2)[C@H](c2ccccc2)[C@]2(C)C(=O)Nc3cc(OC)c(OC)cc3C(=O)N12	0	-6	59*	0	0	-10
Cc1cc(C)c2c(CC(=O)O)coc2c1	0	-3	-1	29*	0	-15
Cc1cc(S(=O)(=O)N2CCOCC2)ccc1OCC(=O)N1CCCCC1	0	-4	-1	-3	1	19
COc1cc(-c2cc3nc(NCCc4ccc(S(N)(=O)=O)cc4)ccn3n2)cc(OC)c1OC	0	-3	13	nt	1	1
Cc1ccsc1C=NNC(=O)c1cc(C(C)(C)C)[nH]n1	nt	nt	nt	11	nt	nt
COC(=O)c1ccc(SCC(=O)NC2CCCC2)c([N+](=O)[O-])c1	0	-3	-1	4	0	?
CN(C(=O)C12CC3CC(CC(C3)C1)C2)C1(C)CCS(=O)(=O)C1 (stereo unspecified)	0	0	-4	30*	-1	14
Cc1cc(C)cc(OCC(=O)NN=Cc2cn(C)nc2C)c1	nt	nt	nt	1	nt	nt
Cc1ccccc1C=NNC(=O)c1ccc(Cn2cccn2)o1	nt	nt	nt	3	nt	nt
OC(CNCc1ccccc1)(c1ccccc1)c1ccccc1	0	-2	-2	2	-1	-11
COc1ccc(NC(=S)Nc2ccc(C)c(Cl)c2)cc1OC	0	-2	-1	6	-1	-4
O=C(NCC1CCCO1)C(=O)N/N=C/c1cc(Cl)ccc1O (stereo unspecified)	0	-1	2	nt	1	1
CCCOC(=O)C[N+](C)(C)CCOC1CC2CCC1(C)C2(C)C (stereo unspecified)	0	-9	2	1	1	63*
CC(=N/N=C1/NC(=O)CC(C(=O)O)S1)c1ccccc1 (stereo unspecified)	nt	nt	nt	6	nt	nt
Cc1ccccc1/C=C/c1cccc[n+]1C	0	1	-1	14	2	-2
COc1cc(C(=O)OCCc2cc3ccccc3c(=O)o2)cc(OC)c1OC	1	-10	27*	0	0	nt
COc1ccc(CC(=O)NN=Cc2cccs2)cc1OC	nt	nt	nt	3	nt	nt
Cc1cc(C(=O)N/N=C/c2c3ccccc3cc3ccccc23)n[nH]1	0	-1	45*	nt	1	?
N#C/C(=C\C=C\c1ccccc1)C(=O)NCc1ccco1	0	-6	4	6	4	2
COc1ccc(-c2nnc(SCC(=O)NCc3cccs3)n2C)cc1	0	-9	0	7	-1	-5
Cc1nc(NC(=O)C(C)Oc2cccc(Cl)c2)sc1C(=O)N(C)C (stereo unspecified)	0	-2	-2	1	-1	52*
COc1cc2c3nnc(-c4ccc(F)cc4)c-3cn(Cc3ccc(F)cc3)c2cc1OC	0	0	-9	-120	0	94*
NC(Cc1ccc([N+](=O)[O-])cc1)=NOC(=O)c1ccco1	nt	nt	nt	1	nt	nt
